Some results are limits rather than exact numbers.

Series [1] in a line: Reducing activity against 2,2-diphenyl-1-picrylhydrazyl. Type of series: ADME.
Series [2] can be described thus: Deoxyribose-damaging property as a measure of hydroxyl-radical formation (uM test compound).
Series [3] addresses T1, Arachidonate 5-lipoxygenase (Bos taurus) (UniProt Q9BEG3).
T1 sequence (whole entry): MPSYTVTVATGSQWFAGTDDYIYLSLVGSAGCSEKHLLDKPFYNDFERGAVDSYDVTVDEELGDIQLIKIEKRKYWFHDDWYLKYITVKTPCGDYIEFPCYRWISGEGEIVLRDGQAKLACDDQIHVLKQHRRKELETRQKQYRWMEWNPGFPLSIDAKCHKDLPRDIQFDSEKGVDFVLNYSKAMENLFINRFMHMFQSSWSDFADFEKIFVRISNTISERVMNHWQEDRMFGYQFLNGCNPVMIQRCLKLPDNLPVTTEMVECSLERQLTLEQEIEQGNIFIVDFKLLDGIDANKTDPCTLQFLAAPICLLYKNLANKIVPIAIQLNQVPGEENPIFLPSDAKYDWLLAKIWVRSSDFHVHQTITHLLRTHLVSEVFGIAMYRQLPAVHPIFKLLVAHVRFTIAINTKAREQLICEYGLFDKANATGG
In words: Inhibitory activity against 5-lipoxygenase (inhibition of 5-HETE and LTB4 biosynthesis) in bovine polymorphonuclear leukocytes (PMNL). Type of series: cell-based. The note with it: concentration not given here. A digest of the protocol: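 Bovine PMNL from EDTA blood, platelets removed, 1×10^7 cells/mL in PBS pH 7.4. Compound (DMSO, 0.4% final) preincubated 15 min at 37 °C, then stimulated with CaCl2 2 mM and A23187 20 μM for 10 min. Stopped with methanol/acetonitrile containing NDGA and PGB2 marker. LTB4 (280 nm) and 5-HETE (232 nm) quantified by RP-HPLC against internal and external standards.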

In series [4] the target is T2, Arachidonate 5-lipoxygenase (Bos taurus, UniProt Q9BEG3).
T2 sequence (Q9BEG3 whole entry): T1 sequence (whole entry)
In words: Inhibitory activity against 5-lipoxygenase (inhibition of 5-HETE and LTB4 biosynthesis) in bovine polymorphonuclear leukocytes (PMNL). Type of series: cell-based.

Series [5] can be described thus: Deoxyribose-damaging property as a measure of hydroxyl-radical formation (uM of malondialdehyde/mmol of deoxyribose released by 75 uM test compound). Type of series: ADME. A digest of the protocol:
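2-Deoxy-D-ribose (2 mM) with FeCl3 (0.1 mM) in 30 mM KH2PO4-KOH buffer pH 7.4, compound at 75 μM final (acetonitrile vehicle, fresh stocks), 2 h at 37 °C. TBA/trichloroacetic acid added, heated 100 °C 15 min, acidified, extracted into butanol, A532 read. Calibrated against malondialdehyde standard; expressed as μmol MDA/mmol deoxyribose.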

`COc1ccc(CCC=C2c3cccc(O)c3C(=O)c3c(O)cccc32)cc1` had a kDPPH in series [1] below 1 M⁻¹ s⁻¹. The Deoxyribose degradation (uM of MDA mM-1) in series [2] is below 0.15. In series [3], this molecule returned an inhibition of 24%.

As to `O=C1c2c(O)cccc2C(=Cc2cc(O)c(O)c(O)c2)c2cccc(O)c21`, the IC50 in series [4] is 400 nM. Further, the Deoxyribose degradation in series [5] is reported as 6.03 uM of MDA mM-1. Moreover, the kDPPH in series [1] is above 100 M⁻¹ s⁻¹.
